Our source for the Ratio Ki, Ki and Activity values is ChEMBL document CHEMBL1140701, “Synthesis, conformational analysis, and biological evaluation of 1-hexylindolactam-V10 as a selective activator for novel protein kinase C isozymes” (J Med Chem, 2008).

Assay [1] can be described thus: Selectivity ratio of PKCdelta C1B domain over PKCdelta C1B P11dfP mutant.
Assay [2] concerns the target T1, Protein kinase C alpha type (Homo sapiens, UniProt P17252). Nature of the assay: Displacement of [3H]PDBu from PKCalpha C1B domain. The procedure, abridged: (§1)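 [3H]PDBu (20 nM, 16.3 Ci/mmol) competition binding with synthetic PKC C1 peptides (10–40 nM) in 50 mM Tris-maleate pH 7.4 at 4 °C, with 50 µg/mL phosphatidylserine, 3 mg/mL bovine γ-globulin and varied inhibitor concentrations. IC50 is the concentration giving 50% inhibition of specific binding. Ki derived by the Sharkey–Blumberg method. SD from at least two separate experiments.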
(In a radioligand displacement assay an active substance lowers the binding of a labelled ligand.)

Assay [3] concerns the target Protein kinase C eta type (Homo sapiens, UniProt P24723). Nature of the assay: Displacement of [3H]PDBu from PKCeta C1B domain. The procedure, abridged:
(§2)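 Synthetic PKC C1 peptides (10–40 nM; about 3 nM properly folded, estimated from earlier Scatchard Bmax) were incubated with 20 nM [3H]PDBu (16.3 Ci/mmol) in 50 mM Tris-maleate (pH 7.4 at 4 °C). The mix also held 50 µg/mL 1,2-dioleoyl-sn-glycero-3-phospho-L-serine, 3 mg/mL bovine γ-globulin and varied inhibitor. IC50 came from probit analysis and Ki from the Sharkey–Blumberg method.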

Assay [4] concerns the target Protein kinase C theta type (Homo sapiens, UniProt Q04759). Description: Displacement of [3H]PDBu from PKCtheta C1B domain. In short, it runs like this: as §2
Assay [5] can be described thus: Selectivity ratio of PKCgamma C1A domain over PKCgamma C1A P11dfP mutant.
The target of assay [6] is T2, Protein kinase C gamma type (Homo sapiens, UniProt P05129). Nature of the assay: Displacement of [3H]PDBu from PKCgamma C1B domain. The procedure, abridged:
as §1

Assay [7] addresses T3, Protein kinase C beta type (Homo sapiens, UniProt P05771). Description: Displacement of [3H]PDBu from PKCbeta C1B domain. The procedure, abridged: as §1
Target sequence in this assay (P05771 whole entry, the tested form may be a part): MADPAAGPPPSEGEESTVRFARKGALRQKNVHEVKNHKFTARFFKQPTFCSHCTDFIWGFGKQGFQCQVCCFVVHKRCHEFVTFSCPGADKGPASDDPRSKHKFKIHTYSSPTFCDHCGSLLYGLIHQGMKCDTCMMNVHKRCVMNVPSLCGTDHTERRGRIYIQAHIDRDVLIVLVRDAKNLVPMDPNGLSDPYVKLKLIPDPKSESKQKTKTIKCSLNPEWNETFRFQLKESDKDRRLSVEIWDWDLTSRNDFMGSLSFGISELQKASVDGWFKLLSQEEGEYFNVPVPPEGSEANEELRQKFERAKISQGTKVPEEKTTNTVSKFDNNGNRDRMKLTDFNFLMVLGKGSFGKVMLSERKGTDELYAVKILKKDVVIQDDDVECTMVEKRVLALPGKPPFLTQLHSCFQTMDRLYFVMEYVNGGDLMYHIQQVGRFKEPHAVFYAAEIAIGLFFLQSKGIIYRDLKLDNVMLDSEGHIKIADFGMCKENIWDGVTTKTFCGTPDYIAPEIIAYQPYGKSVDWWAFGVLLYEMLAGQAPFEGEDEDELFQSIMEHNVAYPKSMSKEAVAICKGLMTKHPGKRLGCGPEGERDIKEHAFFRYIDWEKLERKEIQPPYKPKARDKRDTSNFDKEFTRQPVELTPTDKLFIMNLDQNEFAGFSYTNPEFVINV
Assay [8] concerns the target T4, Protein kinase C epsilon type (Homo sapiens, UniProt Q02156).
T4 sequence (Q02156 whole entry): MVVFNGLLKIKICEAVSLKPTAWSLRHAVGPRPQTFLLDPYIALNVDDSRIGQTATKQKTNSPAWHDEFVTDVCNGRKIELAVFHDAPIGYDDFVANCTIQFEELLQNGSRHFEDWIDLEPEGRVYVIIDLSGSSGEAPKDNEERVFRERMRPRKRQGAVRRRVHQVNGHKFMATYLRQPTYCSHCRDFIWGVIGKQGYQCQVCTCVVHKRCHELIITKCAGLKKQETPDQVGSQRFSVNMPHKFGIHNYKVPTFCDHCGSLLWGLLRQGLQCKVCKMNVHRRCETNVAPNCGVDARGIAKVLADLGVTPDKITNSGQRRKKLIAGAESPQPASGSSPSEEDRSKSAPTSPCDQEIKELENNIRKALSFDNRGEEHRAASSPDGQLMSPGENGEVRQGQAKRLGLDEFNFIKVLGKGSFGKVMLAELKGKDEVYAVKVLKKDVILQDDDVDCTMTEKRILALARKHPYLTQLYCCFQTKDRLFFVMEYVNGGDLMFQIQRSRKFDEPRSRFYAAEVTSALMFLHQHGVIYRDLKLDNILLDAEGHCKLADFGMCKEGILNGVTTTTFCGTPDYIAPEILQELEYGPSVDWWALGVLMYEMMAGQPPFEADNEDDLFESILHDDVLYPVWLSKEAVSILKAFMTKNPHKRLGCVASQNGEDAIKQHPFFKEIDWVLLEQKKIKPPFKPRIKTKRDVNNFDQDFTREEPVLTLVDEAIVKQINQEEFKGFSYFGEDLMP
Description: Displacement of [3H]PDBu from PKCepsilon C1B domain. In short, it runs like this:
as §2

Assay [9] can be described thus: Displacement of [3H]PDBu from PKCdelta C1B P11dfP mutant. In short, it runs like this:
as §1

Assay [10] has as its target T1, Protein kinase C alpha type. Nature of the assay: Displacement of [3H]PDBu from PKCalpha C1A domain. In short, it runs like this:
as §1

For assay [11], the target named is Protein kinase C delta type (Homo sapiens, UniProt Q05655). Nature of the assay: Displacement of [3H]PDBu from PKCdelta C1B domain. The procedure, abridged: as §1
In assay [12] the target is T3, Protein kinase C beta type. Nature of the assay: Displacement of [3H]PDBu from PKCbeta C1A domain. In short, it runs like this: as §1
Target sequence in this assay (P05771 whole entry, the tested form may be a part): as the sequence (P05771 whole entry, the tested form may be a part) above
A short description of assay [13]: Displacement of [3H]PDBu from PKCgamma C1A P11dfP mutant. In short, it runs like this:
as §1

The target in assay [14] is T2, Protein kinase C gamma type. Nature of the assay: Displacement of [3H]PDBu from PKCgamma C1A domain. The procedure, abridged:
as §1

For assay [15], the target named is T3, Protein kinase C beta type. Nature of the assay: Displacement of [3H]PDBu from PKCbeta C1A domain at 10 uM. In short, it runs like this:
(§3)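 Competition for specific [3H]PDBu (20 nM, 16.3 Ci/mmol) binding to C1 peptide (10–40 nM) was tested with a single 10 µM competitor. The buffer was 50 mM Tris-maleate (pH 7.4 at 4 °C) with 50 µg/mL dioleoylphosphatidylserine and 3 mg/mL bovine γ-globulin.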
Target sequence in this assay (P05771 2-671 limits assumed): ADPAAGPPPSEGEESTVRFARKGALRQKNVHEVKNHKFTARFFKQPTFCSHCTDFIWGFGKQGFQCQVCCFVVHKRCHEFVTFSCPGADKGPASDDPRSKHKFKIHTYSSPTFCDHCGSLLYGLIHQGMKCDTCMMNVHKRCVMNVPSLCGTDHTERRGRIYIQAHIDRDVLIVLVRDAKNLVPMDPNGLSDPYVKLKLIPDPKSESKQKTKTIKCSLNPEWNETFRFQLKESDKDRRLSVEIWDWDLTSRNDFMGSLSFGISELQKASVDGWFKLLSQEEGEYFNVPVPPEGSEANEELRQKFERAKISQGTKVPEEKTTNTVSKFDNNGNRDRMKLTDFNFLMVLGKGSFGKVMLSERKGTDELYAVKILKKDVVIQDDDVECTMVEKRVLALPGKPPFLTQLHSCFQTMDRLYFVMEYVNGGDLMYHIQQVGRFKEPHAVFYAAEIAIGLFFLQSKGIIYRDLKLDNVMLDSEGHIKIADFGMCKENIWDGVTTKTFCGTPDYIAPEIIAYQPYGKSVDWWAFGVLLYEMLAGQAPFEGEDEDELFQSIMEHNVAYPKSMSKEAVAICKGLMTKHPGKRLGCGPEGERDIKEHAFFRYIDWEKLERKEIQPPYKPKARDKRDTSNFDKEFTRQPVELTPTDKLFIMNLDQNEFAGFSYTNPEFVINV

Assay [16] has as its target T3, Protein kinase C beta type. Nature of the assay: Displacement of [3H]PDBu from PKCbeta C1B domain at 10 uM. In short, it runs like this: as §3
Target sequence in this assay (P05771 2-671 limits assumed): as above

The source made the active and inactive calls. The rule behind the calls is not given here.

Chain of Protein kinase C delta type (Q05655 whole entry, the tested form may be a part): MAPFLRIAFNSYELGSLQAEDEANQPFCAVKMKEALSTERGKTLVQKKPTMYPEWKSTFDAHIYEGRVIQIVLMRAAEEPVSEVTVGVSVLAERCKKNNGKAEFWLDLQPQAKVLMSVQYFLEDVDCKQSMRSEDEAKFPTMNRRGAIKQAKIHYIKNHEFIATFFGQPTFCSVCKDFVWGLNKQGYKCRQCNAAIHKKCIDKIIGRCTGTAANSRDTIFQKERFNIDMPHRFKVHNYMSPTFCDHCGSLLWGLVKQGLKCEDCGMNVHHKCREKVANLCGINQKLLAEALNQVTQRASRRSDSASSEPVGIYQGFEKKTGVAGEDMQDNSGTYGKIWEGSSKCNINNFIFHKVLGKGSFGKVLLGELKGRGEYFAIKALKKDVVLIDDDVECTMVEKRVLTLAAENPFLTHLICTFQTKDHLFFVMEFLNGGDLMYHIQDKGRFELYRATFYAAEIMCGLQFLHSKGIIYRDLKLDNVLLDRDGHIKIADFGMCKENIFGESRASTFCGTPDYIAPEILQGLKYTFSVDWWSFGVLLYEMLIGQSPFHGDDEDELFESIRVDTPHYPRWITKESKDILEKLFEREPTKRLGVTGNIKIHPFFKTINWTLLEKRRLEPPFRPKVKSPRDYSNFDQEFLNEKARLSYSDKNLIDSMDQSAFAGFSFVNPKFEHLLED
Chain of Protein kinase C theta type (Q04759 whole entry, the tested form may be a part): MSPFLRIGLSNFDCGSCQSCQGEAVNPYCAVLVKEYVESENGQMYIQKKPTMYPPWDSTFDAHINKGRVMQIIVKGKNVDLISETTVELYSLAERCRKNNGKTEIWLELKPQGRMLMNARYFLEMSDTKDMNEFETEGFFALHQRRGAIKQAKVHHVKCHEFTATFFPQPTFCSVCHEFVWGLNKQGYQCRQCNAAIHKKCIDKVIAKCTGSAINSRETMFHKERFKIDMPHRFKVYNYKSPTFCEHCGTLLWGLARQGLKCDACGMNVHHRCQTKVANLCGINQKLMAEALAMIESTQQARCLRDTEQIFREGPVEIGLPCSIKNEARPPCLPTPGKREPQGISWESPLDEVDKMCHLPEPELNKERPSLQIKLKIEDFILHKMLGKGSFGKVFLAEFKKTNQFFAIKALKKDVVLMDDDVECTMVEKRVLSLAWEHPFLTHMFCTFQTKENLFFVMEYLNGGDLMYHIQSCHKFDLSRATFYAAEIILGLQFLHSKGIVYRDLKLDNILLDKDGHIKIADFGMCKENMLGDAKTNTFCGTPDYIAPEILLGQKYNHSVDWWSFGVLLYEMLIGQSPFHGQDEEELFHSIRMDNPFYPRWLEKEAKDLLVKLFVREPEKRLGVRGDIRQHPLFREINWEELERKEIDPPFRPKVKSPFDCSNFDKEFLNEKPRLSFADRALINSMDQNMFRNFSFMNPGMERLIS
Chain of Protein kinase C eta type (P24723 whole entry, the tested form may be a part): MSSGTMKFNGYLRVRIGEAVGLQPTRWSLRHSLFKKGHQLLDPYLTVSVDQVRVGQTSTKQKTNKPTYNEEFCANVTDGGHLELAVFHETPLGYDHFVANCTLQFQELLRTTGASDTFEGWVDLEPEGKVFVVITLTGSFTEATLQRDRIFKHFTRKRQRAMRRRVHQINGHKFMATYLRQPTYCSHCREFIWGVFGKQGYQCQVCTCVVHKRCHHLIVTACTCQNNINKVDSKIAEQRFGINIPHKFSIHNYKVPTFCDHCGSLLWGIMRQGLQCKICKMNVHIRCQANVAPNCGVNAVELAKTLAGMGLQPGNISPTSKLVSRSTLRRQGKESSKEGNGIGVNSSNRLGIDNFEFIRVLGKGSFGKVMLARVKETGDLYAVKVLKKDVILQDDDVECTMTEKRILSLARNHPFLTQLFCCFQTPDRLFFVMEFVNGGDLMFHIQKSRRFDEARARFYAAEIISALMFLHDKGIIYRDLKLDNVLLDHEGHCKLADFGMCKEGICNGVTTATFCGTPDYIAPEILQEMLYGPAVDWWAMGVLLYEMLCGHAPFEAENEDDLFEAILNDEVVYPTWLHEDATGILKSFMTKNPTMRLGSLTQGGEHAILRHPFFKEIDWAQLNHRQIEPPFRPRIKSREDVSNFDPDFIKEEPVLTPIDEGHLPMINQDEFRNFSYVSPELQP

Consider `CCCCCCn1cc2c3c(cccc31)N(C)[C@@H](C(C)C)C(=O)N[C@H](CO)C2`, for which the Ratio Ki was found to be 8 in assay [1] and 4.7 in [5]. Further, the inhibitory constant (Ki) – broadly, a measure of affinity in units of concentration, obtained from inhibition or displacement – in [2] amounted to 0.043 µM; in [3], 0.00034 µM; in assay [4] it was 0.0014 µM; in assay [6], 0.039 µM; in assay [7], 0.011 µM; in [8] it was 0.00047 µM. Moreover, the Ki in assay [9] stood at 0.0037 µM; in assay [10] it was 0.0058 µM; in [11], 0.00046 µM; in assay [12], 0.0098 µM; in assay [13] it was 0.071 µM; in [14], 0.015 µM.
For the compound `CCCCCCn1cc2c3c(c(Cl)ccc31)N(C)[C@@H](C(C)C)C(=O)N[C@H](CO)CC2`, the result in assay [15] and in assay [16] was inactive.
For `CC(C)[C@H]1C(=O)N[C@H](CO)Cc2ccccc2N1C`, the Ratio Ki was determined as 1.1 in [1] and 0.8 in assay [5]. The Ki in [9] was 0.436 µM; in assay [11] it was 0.41 µM; in assay [13] it was 2.5 µM; in [14] it was 3.1 µM.
For the compound `CCCCCCn1c(Br)c2c3c(cccc31)N(C)[C@@H](C(C)C)C(=O)N[C@H](CO)CC2`, the result in assay [15] and in assay [16] was inactive.
Consider `CCCCCCn1cc2c3c(cccc31)N(C)[C@@H](C(C)C)C(=O)N[C@H](CO)CC2`, for which the Ratio Ki worked out at 8 in [1] and 1.3 in [5]. In addition, the Ki in [2] was greater than 10 µM; in assay [3], 0.025 µM; in assay [4], 0.012 µM; in [6], 0.42 µM; in assay [7], 0.44 µM; in assay [8], 0.029 µM. Moreover, the Ki in assay [9] came to 0.12 µM; in assay [10] it was 6.7 µM; in assay [11] it was 0.015 µM; in assay [12] it was 9.2 µM; in assay [13] it was 14 µM; in assay [14], 11 µM.
For `CC(C)[C@H]1C(=O)N[C@H](CO)Cc2c[nH]c3cccc(c23)N1C` [INDOLACTUM], the Ratio Ki in assay [1] was found to be 11.8; in assay [5], 7.8. Also, the Ki was determined as 0.059 µM in assay [6]; 0.13 µM in assay [9]; 0.021 µM in [10]; 0.011 µM in assay [11]; 0.019 µM in assay [12]; 0.69 µM in assay [13]. In assay [14], the Ki is 0.089 µM.
